ChEMBL document CHEMBL1909633, “Pseudoguaianolides and guaianolides from Inula hupehensis as potential anti-inflammatory agents” (J Nat Prod, 2011)

How the values were obtained:
RAW264.7 [1] = test: Antiinflammatory action in mouse RAW264.7 cells assessed as inhibition of LPS-induced nitric oxide production treated 30 mins before LPS challenge measured after 24 hrs by griess reaction; format: functional, cell-based
Outline: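 RAW264.7 macrophages seeded at 2 × 10^5 cells/well, pretreated 30 min with samples over 0.1–50.0 μM, then stimulated with LPS 1 μg/mL for 24 h. NO quantified as nitrite in culture supernatant using Griess reagent; IC50 derived.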

RAW264.7 [2] = test: Cytotoxicity against mouse RAW264.7 cells after 24 hrs by MTT assay; format: cell-based; details: raw264.7, 24 h
Outline: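 RAW264.7 macrophages, cultured and treated alongside the LPS (1 μg/mL, 24 h) NO assay with sample pretreatment of 30 min; viability read by MTT reduction.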

Row | SMILES | IC50 (RAW264.7 [1]) [µM] | Activity (RAW264.7 [2])
1 | C=C1C(=O)O[C@H]2C=C(C)[C@H]3CC[C@](C)(O)[C@@H]3C[C@H]12 | 6.3 | Non-toxic
2 | C=C1C(=O)O[C@H]2[C@H]1[C@@H](O)C[C@@H](C)[C@@H]1C=CC(=O)[C@]12C | 3.5 | Non-toxic
3 | C[C@@H]1C[C@@H]2OC(=O)[C@@H](C)[C@H]2[C@H](O)[C@]2(C)C(=O)C=C[C@@H]12 | 10.5 | Non-toxic
4 | C[C@@H]1C[C@@H]2OC(=O)[C@H](C)[C@H]2[C@H](O)[C@]2(C)C(=O)CC[C@@H]12 | 19.8 | Non-toxic
5 | C=C1C(=O)O[C@H]2C=C(C)[C@@H]3[C@@H]([C@@H](O)[C@H]12)[C@](C)(O)C[C@@H]3OC(C)=O | 9.2 | Non-toxic
6 | C=C1C(=O)O[C@H]2C[C@@H](C)[C@@H]3C=CC(=O)[C@@]3(C)[C@@H](O)[C@H]12 | 1.1 | Non-toxic
7 | C=C1C(=O)O[C@H]2C=C(C)[C@H]3CC[C@@](C)(O)[C@@H]3[C@@H](OC(C)=O)[C@H]12 | 17.1 | Non-toxic
8 | C=C1C[C@H]2OC(=O)C(=C)[C@H]2C[C@@H]2[C@@H]1CC[C@@]2(C)O | 8 | Non-toxic
9 | C=C1C(=O)O[C@H]2C[C@@H](C)[C@@H]3C=CC(=O)[C@@]3(C)C[C@H]12 [AROMATICIN] | 8.2 | Non-toxic
10 | C=C1C(=O)O[C@H]2C[C@@H](C)[C@@H]3C=CC(=O)[C@@]3(C)[C@@H](OC(C)=O)[C@H]12 [BIGELOVIN] | 0.9 | Non-toxic
11 | C=C1C(=O)O[C@H]2C[C@@](C)(O)C3=CC[C@](C)(O)[C@@H]3C[C@H]12 [GUAIANOLIDE] | 26.8 | Non-toxic
12 | C=C1C(=O)O[C@@H]2CC(C)=C3[C@@H](OC(C)=O)C[C@@](C)(O)[C@@H]3C[C@H]12 [INUCHINENOLIDE B] | 9.9 | Non-toxic
13 | C=C1C(=O)O[C@H]2C[C@H](C)[C@@H]3C(OC(C)=O)CC(OC(C)=O)[C@@]3(C)[C@@H](O)[C@H]12 (some centres undefined) [INUCHINENOLIDE C] | 0.6 | Non-toxic
14 | C=C1C(=O)O[C@H]2CC(=C)[C@H]3CC[C@@](C)(O)[C@@H]3C[C@H]12 [INUVISCOLIDE] | 21.9 | Non-toxic
15 | N=C(N)NN [PIMAGEDINE] | 7.9 | 

Further lines, with some results ahead:

Row | IC50 (RAW264.7 [1]) [µM] | SMILES | Activity (RAW264.7 [2])
16 | 6.6 | C=C1C(=O)O[C@H]2C[C@@H](COC(C)=O)[C@@H]3CCC(=O)[C@@]3(C)C[C@H]12 | Non-toxic
17 | 5.1 | C=C1C(=O)O[C@H]2C[C@@H](C)[C@@H]3[C@H](OC)CC(=O)[C@@]3(C)[C@@H](O)[C@H]12 | Non-toxic
18 | 3.8 | C=C1C(=O)O[C@H]2C[C@@H](C)[C@@H]3[C@H](OCC)CC(=O)[C@@]3(C)[C@@H](O)[C@H]12 | Non-toxic
19 | 2.2 | C=C1C(=O)O[C@H]2C[C@@H](C)[C@@H]3[C@H](OC)CC(=O)[C@@]3(C)[C@@H](OC(C)=O)[C@H]12 | Non-toxic
20 | 1.5 | C=C1C(=O)O[C@H]2C[C@@H](C)[C@@H]3[C@@H](OC)CC(=O)[C@@]3(C)[C@@H](OC(C)=O)[C@H]12 | Non-toxic
21 | 9.5 | C=C1C(=O)O[C@@H]2C[C@H](C)[C@@H]3[C@@H](O)CC(=O)[C@@]3(C)C[C@H]12 [BURRODIN] | Non-toxic
22 | 8.4 | C=C1C(=O)O[C@H]2C[C@@H](C)[C@@H]3CCC(=O)[C@@]3(C)[C@@H](O)[C@H]12 [CARPESIOLIN] | Non-toxic
23 | 9.8 | C=C1C(=O)O[C@@H]2C[C@H](C)[C@@H]3CCC(=O)[C@@]3(C)C[C@H]12 [CONFERTIN] | Non-toxic
24 | 3.9 | C=C1C(=O)O[C@H]2C[C@@H](C)[C@@H]3CCC(=O)[C@@]3(C)[C@@H](OC(C)=O)[C@H]12 [ERGOLIDE] | Non-toxic
25 | 9.2 | C=C1C(=O)O[C@H]2C[C@@H](C)[C@@H]3CCC(=O)[C@@]3(C)C[C@H]12 [GRAVEOLIDE] | Non-toxic
